Data published in ChEMBL document CHEMBL3751743, “Synthesis and anti-cancer screening of novel heterocyclic-(2H)-1,2,3-triazoles as potential anti-cancer agents” (Medchemcomm, 2015).

Assays:
[1] = system: SR; assay: Cytotoxicity against human SR cells after 48 hrs by SRB assay; type: functional
In short: (§1)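 NCI-60 five-dose screen: compounds dissolved in DMSO/H2O, tested at five 10-fold dilutions (10^-4 to 10^-8 M) for 48 h. Growth measured by sulforhodamine B optical density at time zero and after 48 h drug or vehicle exposure. Percentage growth calculated relative to control. GI50 is the molar concentration giving 50% reduction in net cell growth versus day-0 cell numbers.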

[2] = Cytotoxicity against human DU145 cells after 48 hrs by SRB assay; type: functional; details: DU-145, 48 h; in short: as §1
[3] = system: U-251; assay: Cytotoxicity against human U251 cells after 48 hrs by SRB assay; type: functional; details: U-251, 48 h
In short: (§2)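 NCI-60 five-dose screen. Compounds dissolved in DMSO/H2O and tested at five 10-fold dilutions (10^-4 to 10^-8 M) for 48 h. Growth read by sulforhodamine B optical density at time zero and after 48 h of exposure to compound or vehicle. Percent growth calculated against control. GI50 is the molar concentration giving 50% reduction in net cell growth relative to cell number on day 0.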

[4] = system: MDA-MB-435; assay: Cytotoxicity against human MDA-MB-435 cells after 48 hrs by SRB assay; type: functional; details: MDA-MB-435, 48 h; in short: as §1
[5] = Cytotoxicity against human PC3 cells after 48 hrs by SRB assay; type: functional; details: PC-3, 48 h; in short: as §1
[6] = Cytotoxicity against human COLO205 cells after 48 hrs by SRB assay; type: functional; details: COLO 205, 48 h; in short: as §1
[7] = system: CCRF-CEM; assay: Cytotoxicity against human CCRF-CEM cells after 48 hrs by SRB assay; type: functional; in short: as §1
[8] = Cytotoxicity against human HOP92 cells after 48 hrs by SRB assay; type: functional; details: HOP-92, 48 h; in short: as §1
[9] = system: HT-29; assay: Cytotoxicity against human HT-29 cells after 48 hrs by SRB assay; type: functional; details: HT-29, 48 h; in short: as §1
[10] = Cytotoxicity against human HL-60(TB) cells after 48 hrs by SRB assay; type: functional; details: HL-60, 48 h; in short: as §1
[11] = system: K562; assay: Cytotoxicity against human K562 cells after 48 hrs by SRB assay; type: functional; details: K562, 48 h; in short: as §1
[12] = system: NCI-H522; assay: Cytotoxicity against human NCI-H522 cells after 48 hrs by SRB assay; type: functional; details: NCI-H522, 48 h; in short: as §1
[13] = system: SK-MEL-2; assay: Cytotoxicity against human SK-MEL-2 cells after 48 hrs by SRB assay; type: functional; details: SK-MEL-2, 48 h; in short: as §1
[14] = Cytotoxicity against human UO31 cells after 48 hrs by SRB assay; type: functional; details: UO-31, 48 h; in short: as §2
[15] = Cytotoxicity against human HCC2998 cells after 48 hrs by SRB assay; type: functional; details: HCC 2998, 48 h; in short: as §1
[16] = system: 786-0; assay: Cytotoxicity against human 786-0 cells after 48 hrs by SRB assay; type: functional; details: 786-0, 48 h; in short: as §1
[17] = system: NCI-H23; assay: Cytotoxicity against human NCI-H23 cells after 48 hrs by SRB assay; type: functional; details: NCI-H23, 48 h; in short: as §1
[18] = Cytotoxicity against human HCT116 cells after 48 hrs by SRB assay; type: functional; details: HCT-116, 48 h; in short: as §1
[19] = Cytotoxicity against human OVCAR4 cells after 48 hrs by SRB assay; type: functional; details: OVCAR-4, 48 h; in short: as §1
[20] = system: NCI-H460; assay: Cytotoxicity against human NCI-H460 cells after 48 hrs by SRB assay; type: functional; details: NCI-H460, 48 h; in short: as §1
[21] = system: M14; assay: Cytotoxicity against human M14 cells after 48 hrs by SRB assay; type: functional; details: M14, 48 h; in short: as §1
[22] = Cytotoxicity against human Hs 578T cells after 48 hrs by SRB assay; type: functional; in short: as §1
[23] = system: ACHN; assay: Cytotoxicity against human ACHN cells after 48 hrs by SRB assay; type: functional; in short: as §1
[24] = Cytotoxicity against human UACC257 cells after 48 hrs by SRB assay; type: functional; details: UACC-257, 48 h; in short: as §2
[25] = Cytotoxicity against human BT549 cells after 48 hrs by SRB assay; type: functional; details: BT-549, 48 h; in short: as §1
[26] = Cytotoxicity against human SF268 cells after 48 hrs by SRB assay; type: functional; details: SF-268, 48 h; in short: as §1
[27] = system: A498; assay: Cytotoxicity against human A498 cells after 48 hrs by SRB assay; type: functional; details: A498, 48 h; in short: as §1
[28] = system: MDA-MB-231; assay: Cytotoxicity against human MDA-MB-231 cells after 48 hrs by SRB assay; type: functional; details: MDA-MB-231, 48 h; in short: as §1
[29] = system: SK-MEL-5; assay: Cytotoxicity against human SK-MEL-5 cells after 48 hrs by SRB assay; type: functional; details: SK-MEL-5, 48 h; in short: as §1
[30] = Cytotoxicity against human UACC62 cells after 48 hrs by SRB assay; type: functional; details: UACC-62, 48 h; in short: as §2
[31] = system: T47D; assay: Cytotoxicity against human T47D cells after 48 hrs by SRB assay; type: functional; in short: as §2
[32] = Cytotoxicity against human SNB19 cells after 48 hrs by SRB assay; type: functional; details: SNB-19, 48 h; in short: as §1
[33] = system: MDA-MB-468; assay: Cytotoxicity against human MDA-MB-468 cells after 48 hrs by SRB assay; type: functional; details: MDA-MB-468, 48 h; in short: as §1
[34] = Cytotoxicity against human MOLT4 cells after 48 hrs by SRB assay; type: functional; details: MOLT-4, 48 h; in short: as §1
[35] = Cytotoxicity against human OVCAR8 cells after 48 hrs by SRB assay; type: functional; details: OVCAR-8, 48 h; in short: as §1
[36] = Cytotoxicity against human Caki1 cells after 48 hrs by SRB assay; type: functional; details: CAKI-1, 48 h; in short: as §1
[37] = system: KM12; assay: Cytotoxicity against human KM12 cells after 48 hrs by SRB assay; type: functional; details: KM12, 48 h; in short: as §1
[38] = system: MCF7; assay: Cytotoxicity against human MCF7 cells after 48 hrs by SRB assay; type: functional; details: MCF7, 48 h; in short: as §1
[39] = target: Tubulin (Sus scrofa, UniProt P02554+P02550); assay: Inhibition of porcine brain tubulin polymerization by spectrophotometric analysis
In short: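 Tubulin at 4 mg/mL in cold 80 mM PIPES pH 6.9 with 2 mM MgCl2, 0.5 mM EGTA, GTP and 10% glycerol. Compound (added as 10x stock in 50% DMSO) or DMSO was preincubated 2 min at 37 °C in a prewarmed plate. Cold tubulin was then added, and polymerization at 37 °C was followed by A340 over time. Dose-response, mean ± s.d., n=3.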

[40] = Cytotoxicity against human OVCAR3 cells after 48 hrs by SRB assay; type: functional; details: OVCAR-3, 48 h; in short: as §1
[41] = Cytotoxicity against human HCT15 cells after 48 hrs by SRB assay; type: functional; details: HCT-15, 48 h; in short: as §1
[42] = Cytotoxicity against human SNB75 cells after 48 hrs by SRB assay; type: functional; details: SNB-75, 48 h; in short: as §1
[43] = Cytotoxicity against human SF539 cells after 48 hrs by SRB assay; type: functional; details: SF-539, 48 h; in short: as §1
[44] = Cytotoxicity against human SF295 cells after 48 hrs by SRB assay; type: functional; details: SF-295, 48 h; in short: as §1
[45] = Cytotoxicity against human LOXIMVI cells after 48 hrs by SRB assay; type: functional; details: LOX IMVI; in short: as §1
[46] = Cytotoxicity against human NCI-ADR-RES cells after 48 hrs by SRB assay; type: functional; in short: as §1
[47] = system: NCI-H226; assay: Cytotoxicity against human NCI-H226 cells after 48 hrs by SRB assay; type: functional; details: NCI-H226, 48 h; in short: as §1
[48] = Cytotoxicity against human RXF393 cells after 48 hrs by SRB assay; type: functional; details: RXF 393, 48 h; in short: as §1
[49] = system: A549; assay: Cytotoxicity against human A549 cells after 48 hrs by SRB assay; type: functional; details: A549, 48 h; in short: as §1
[50] = Cytotoxicity against human OVCAR5 cells after 48 hrs by SRB assay; type: functional; details: OVCAR-5, 48 h; in short: as §1
[51] = system: SN12C; assay: Cytotoxicity against human SN12C cells after 48 hrs by SRB assay; type: functional; in short: as §1
[52] = Cytotoxicity against human TK10 cells after 48 hrs by SRB assay; type: functional; details: TK-10, 48 h; in short: as §2
[53] = Cytotoxicity against human SW620 cells after 48 hrs by SRB assay; type: functional; details: SW-620, 48 h; in short: as §1
[54] = Cytotoxicity against human SKOV3 cells after 48 hrs by SRB assay; type: functional; details: SK-OV-3, 48 h; in short: as §1
[55] = Cytotoxicity against human RPMI8226 cells after 48 hrs by SRB assay; type: functional; details: RPMI-8226, 48 h; in short: as §1

## COc1cc(OC)cc(-c2n[nH]nc2-c2c[nH]c3ccccc23)c1
[1]
  GI50: 0.047 µM
[2]
  GI50: 0.075 µM
[3]
  GI50: 0.054 µM
[4]
  GI50: 0.01 µM
[5]
  GI50: 0.038 µM
[6]
  GI50: 0.035 µM
[7]
  GI50: 0.037 µM
[8]
  GI50: 0.029 µM
[9]
  GI50: 0.031 µM
[10]
  GI50: 0.033 µM
[11]
  GI50: 0.031 µM
[12]
  GI50: 0.013 µM
[13]
  GI50: 0.031 µM
[14]
  GI50: 0.062 µM
[15]
  GI50: 0.251 µM
[16]
  GI50: 0.03 µM
[17]
  GI50: 0.124 µM
[18]
  GI50: 0.031 µM
[19]
  GI50: 2.67 µM
[20]
  GI50: 0.038 µM
[21]
  GI50: 0.031 µM
[22]
  GI50: 0.031 µM
[23]
  GI50: 0.045 µM
[24]
  GI50: > 100 µM
[25]
  GI50: 0.017 µM
[26]
  GI50: 0.067 µM
[27]
  GI50: 0.033 µM
[28]
  GI50: 0.076 µM
[29]
  GI50: 0.034 µM
[30]
  GI50: 0.034 µM
[31]
  GI50: 0.044 µM
[32]
  GI50: 0.056 µM
[33]
  GI50: 0.037 µM
[34]
  GI50: 0.063 µM
[35]
  GI50: 0.07 µM
[36]
  GI50: 0.038 µM
[37]
  GI50: 0.045 µM
[38]
  GI50: 0.029 µM
[39]
  IC50: 13.5 µM
[40]
  GI50: 0.028 µM
[41]
  GI50: 0.031 µM
[42]
  GI50: 0.025 µM
[43]
  GI50: 0.024 µM
[44]
  GI50: 0.026 µM
[45]
  GI50: 0.055 µM
[46]
  GI50: 0.03 µM
[47]
  GI50: 0.075 µM
[48]
  GI50: 0.052 µM
[49]
  GI50: 0.088 µM
[50]
  GI50: 0.416 µM
[51]
  GI50: 0.069 µM
[52]
  GI50: 0.083 µM
[53]
  GI50: 0.035 µM
[54]
  GI50: 0.034 µM
[55]
  GI50: 0.053 µM
